According to ChEMBL document CHEMBL2331148, “Design and synthesis of imidazole and triazole derivatives as Lp-PLA₂ inhibitors and the unexpected discovery of highly potent quaternary ammonium salts” (Bioorg Med Chem Lett, 2013):
The source made the active and inactive calls. The rule behind the calls is not given here.

Columns and labels:
Oryctolagus cuniculus [1] = species on record: Oryctolagus cuniculus; test: Inhibition of rabbit plasma Lp-PLA2 at 1 microM by liquid scintillation counting; type: cell-free
Outline: (§1)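 Plasma used as the enzyme source. Compounds were added from DMSO solution to buffer of 50 mmol/L HEPES (pH 7.4) and 150 mmol/L NaCl. Preincubated 5 min at 37 °C, then [3H]PAF (1uCi) was added and incubated 10 min at 37 °C. Lipids were extracted with CHCl3/MeOH (2:1) and centrifuged at 12000g, 4 °C, 15 min. Supernatant radioactivity was counted. Result is % inhibition at the tested concentration.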

Oryctolagus cuniculus [2] = species on record: Oryctolagus cuniculus; test: Inhibition of rabbit plasma Lp-PLA2 at 10 microM by liquid scintillation counting; type: cell-free; outline: as §1
Homo sapiens [3] = species on record: Homo sapiens; test: Inhibition of human plasma Lp-PLA2 at 1 nM by liquid scintillation counting; type: cell-free; outline: as §1
Homo sapiens [4] = species on record: Homo sapiens; test: Inhibition of human plasma Lp-PLA2 at 10 nM by liquid scintillation counting; type: cell-free; outline: as §1
Oryctolagus cuniculus [5] = species on record: Oryctolagus cuniculus; test: Inhibition of rabbit plasma Lp-PLA2 at 10 nM by liquid scintillation counting; type: cell-free; outline: as §1
Oryctolagus cuniculus [6] = species on record: Oryctolagus cuniculus; test: Inhibition of rabbit plasma Lp-PLA2 at 100 nM by liquid scintillation counting; type: cell-free; outline: as §1
Mus musculus [7] = test: Inhibition of plasma Lp-PLA2 in Apo-E mouse model at 50 mg/kg, ip measured after 12 hrs by in vivo inhibition assay; type: functional, organism-based; design: dose 50 mg/kg
Mus musculus [8] = test: Inhibition of plasma Lp-PLA2 in Apo-E mouse model at 50 mg/kg, ip measured after 24 hrs by in vivo inhibition assay; type: functional, organism-based; design: dose 50 mg/kg

Structure (SMILES) | inhibition (Oryctolagus cuniculus [1]) [%] | inhibition (Oryctolagus cuniculus [2]) [%] | inhibition (Homo sapiens [3]) [%] | inhibition (Homo sapiens [4]) [%] | inhibition (Oryctolagus cuniculus [5]) [%] | inhibition (Oryctolagus cuniculus [6]) [%] | inhibition (Mus musculus [7]) | inhibition (Mus musculus [8])
O=c1nc(SCc2ccc(F)cc2)n(Cc2nccn2Cc2ccc(-c3ccc(Cl)cc3)cc2)c2c1CCC2 | 2 | 50 | – | – | – | – | – | –
O=c1nc(SCc2ccc(F)cc2)n(Cc2ncc(C[N+]3(Cc4ccc(F)cc4)CCCC3)n2Cc2ccc(-c3ccc(C(F)(F)F)cc3)cc2)c2c1CCC2 | – | – | 79 | 97 | 88 | – | – | –
Cc1ccc(-c2ccc(Cn3ccnc3Cn3c(SCc4ccc(F)cc4)nc(=O)c4c3CCC4)cc2)cc1 | – | 28 | – | – | – | – | – | –
CCCCCCCCCCCCn1ccnc1Cn1c(SCc2ccc(F)cc2)nc(=O)c2c1CCC2 | 42 | 88 | – | – | – | – | – | –
CN(C)Cc1cnc(Cn2c(SCc3ccc(F)cc3)nc(=O)c3c2CCC3)n1Cc1ccc(-c2ccc(C(F)(F)F)cc2)cc1 | – | – | 54 | 75 | 13 | 87 | – | –
O=c1nc(SCc2ccc(F)cc2)n(Cc2ncc(CN3CCCC3)n2Cc2ccc(-c3ccc(C(F)(F)F)cc3)cc2)c2c1CCC2 | – | – | 21 | 67 | 10 | 79 | – | –
CCCCCCCCCCc1cnc(Cn2c(SCc3ccc(F)cc3)nc(=O)c3c2CCC3)n1CCN(CC)CC | – | 6 | – | – | – | – | – | –
O=c1nc(SCc2ccc(F)cc2)n(Cc2nccn2Cc2ccc(-c3ccccc3)cc2)c2c1CCC2 | – | 3 | – | – | – | – | – | –
CCN(CC)CCN(Cc1ccc(-c2ccc(C(F)(F)F)cc2)cc1)C(=O)Cn1c(SCc2ccc(F)cc2)nc(=O)c2c1CCC2 | – | – | 80 | 95 | 82 | 99 | Active | –
C[N+](C)(Cc1ccc(F)cc1)Cc1cnc(Cn2c(SCc3ccc(F)cc3)nc(=O)c3c2CCC3)n1Cc1ccc(-c2ccc(C(F)(F)F)cc2)cc1 | – | – | 85 | 97 | 97 | 99 | – | –
CCN(CC)Cc1cnc(Cn2c(SCc3ccc(F)cc3)nc(=O)c3c2CCC3)n1Cc1ccc(-c2ccc(C(F)(F)F)cc2)cc1 | – | – | 52 | 75 | 10 | 88 | – | –
CCCCCCCCCCc1nnc(Cn2c(SCc3ccc(F)cc3)nc(=O)c3c2CCC3)n1CC | – | 27 | – | – | – | – | – | –
O=c1nc(SCc2ccc(F)cc2)n(Cc2ncc(CN3CCCCC3)n2Cc2ccc(-c3ccc(C(F)(F)F)cc3)cc2)c2c1CCC2 | – | – | 58 | 69 | 11 | 86 | – | –
C[N+](C)(Cc1ccc(F)cc1)Cc1nnc(Cn2c(SCc3ccc(F)cc3)nc(=O)c3c2CCC3)n1Cc1ccc(-c2ccc(C(F)(F)F)cc2)cc1 | – | – | 95 | 99 | 91 | 97 | – | Active
O=c1nc(SCc2ccc(F)cc2)n(Cc2nccn2Cc2ccc(-c3ccc(C(F)(F)F)cc3)cc2)c2c1CCC2 | 80 | – | – | – | – | 17 | – | –
CCN(CC)CCn1c(-c2ccc(-c3ccc(C(F)(F)F)cc3)cc2)cnc1Cn1c(SCc2ccc(F)cc2)nc(=O)c2c1CCC2 | 16 | 20 | – | – | – | – | – | –

The next lines start with results.

inhibition (Oryctolagus cuniculus [1]) [%] | inhibition (Oryctolagus cuniculus [2]) [%] | inhibition (Homo sapiens [3]) [%] | inhibition (Homo sapiens [4]) [%] | inhibition (Oryctolagus cuniculus [5]) [%] | inhibition (Oryctolagus cuniculus [6]) [%] | Structure (SMILES) | inhibition (Mus musculus [7]) | inhibition (Mus musculus [8])
– | – | 44 | 67 | 8 | 67 | CC(=O)NCc1nnc(Cn2c(SCc3ccc(F)cc3)nc(=O)c3c2CCC3)n1Cc1ccc(-c2ccc(C(F)(F)F)cc2)cc1 | – | –
– | – | 77 | 97 | 91 | 93 | C[N+](C)(C)Cc1nnc(Cn2c(SCc3ccc(F)cc3)nc(=O)c3c2CCC3)n1Cc1ccc(-c2ccc(C(F)(F)F)cc2)cc1 | – | –
– | – | 60 | 78 | 21 | 85 | CCN(CC)Cc1nnc(Cn2c(SCc3ccc(F)cc3)nc(=O)c3c2CCC3)n1Cc1ccc(-c2ccc(C(F)(F)F)cc2)cc1 | – | –
– | – | 68 | 93 | 34 | 87 | O=c1nc(SCc2ccc(F)cc2)n(Cc2nnc(C3CC3)n2Cc2ccc(-c3ccc(C(F)(F)F)cc3)cc2)c2c1CCC2 | – | –
– | – | 71 | 92 | 34 | 91 | CC(C)c1nnc(Cn2c(SCc3ccc(F)cc3)nc(=O)c3c2CCC3)n1Cc1ccc(-c2ccc(C(F)(F)F)cc2)cc1 | – | –
– | – | 35 | 77 | 13 | 85 | CC(C)N(C)Cc1nnc(Cn2c(SCc3ccc(F)cc3)nc(=O)c3c2CCC3)n1Cc1ccc(-c2ccc(C(F)(F)F)cc2)cc1 | – | –
– | – | 68 | 89 | 29 | 90 | CC(O)c1nnc(Cn2c(SCc3ccc(F)cc3)nc(=O)c3c2CCC3)n1Cc1ccc(-c2ccc(C(F)(F)F)cc2)cc1 (configuration not stated) | – | –
– | – | 71 | 93 | 10 | 90 | CN(Cc1ccc(F)cc1)Cc1nnc(Cn2c(SCc3ccc(F)cc3)nc(=O)c3c2CCC3)n1Cc1ccc(-c2ccc(C(F)(F)F)cc2)cc1 | – | –
95 | – | – | – | – | 67 | O=c1nc(SCc2ccc(F)cc2)n(Cc2nncn2Cc2ccc(-c3ccc(C(F)(F)F)cc3)cc2)c2c1CCC2 | – | –
– | – | 64 | 82 | 20 | 90 | CCN1CCN(Cc2nnc(Cn3c(SCc4ccc(F)cc4)nc(=O)c4c3CCC4)n2Cc2ccc(-c3ccc(C(F)(F)F)cc3)cc2)CC1 | – | –
– | – | 58 | 65 | 23 | 73 | O=c1nc(SCc2ccc(F)cc2)n(Cc2nnc(CO)n2Cc2ccc(-c3ccc(C(F)(F)F)cc3)cc2)c2c1CCC2 | – | –
– | – | 38 | 77 | 16 | 86 | CN(Cc1nnc(Cn2c(SCc3ccc(F)cc3)nc(=O)c3c2CCC3)n1Cc1ccc(-c2ccc(C(F)(F)F)cc2)cc1)C1CC1 | – | –
– | – | 57 | 71 | 11 | 82 | CN(C)C1CCN(Cc2nnc(Cn3c(SCc4ccc(F)cc4)nc(=O)c4c3CCC4)n2Cc2ccc(-c3ccc(C(F)(F)F)cc3)cc2)CC1 | – | –
– | – | 62 | 85 | 21 | 88 | CN(C)Cc1nnc(Cn2c(SCc3ccc(F)cc3)nc(=O)c3c2CCC3)n1Cc1ccc(-c2ccc(C(F)(F)F)cc2)cc1 | – | –
– | – | 49 | 68 | 7 | 75 | CCS(=O)(=O)NCc1nnc(Cn2c(SCc3ccc(F)cc3)nc(=O)c3c2CCC3)n1Cc1ccc(-c2ccc(C(F)(F)F)cc2)cc1 | – | –
– | 40 | – | – | – | – | CCn1c(Cc2ccc(-c3ccc(C(F)(F)F)cc3)cc2)nnc1Cn1c(SCc2ccc(F)cc2)nc(=O)c2c1CCC2 | – | –
– | – | 45 | 51 | 15 | 67 | COC(=O)C(C)(C)N1CCN(Cc2nnc(Cn3c(SCc4ccc(F)cc4)nc(=O)c4c3CCC4)n2Cc2ccc(-c3ccc(C(F)(F)F)cc3)cc2)CC1 | – | –
– | – | 65 | 88 | 25 | 88 | CCCc1nnc(Cn2c(SCc3ccc(F)cc3)nc(=O)c3c2CCC3)n1Cc1ccc(-c2ccc(C(F)(F)F)cc2)cc1 | – | –
– | – | 23 | 69 | 16 | 76 | C[C@@H]1CN(Cc2nnc(Cn3c(SCc4ccc(F)cc4)nc(=O)c4c3CCC4)n2Cc2ccc(-c3ccc(C(F)(F)F)cc3)cc2)C[C@H](C)O1 | – | –
21 | 34 | – | – | – | – | CCn1c(Cn2c(SCc3ccc(F)cc3)nc(=O)c3c2CCC3)nnc1-c1ccc(-c2ccc(C(F)(F)F)cc2)cc1 | – | –
– | – | 11 | 73 | 10 | 79 | Cc1nnc(Cn2c(SCc3ccc(F)cc3)nc(=O)c3c2CCC3)n1Cc1ccc(-c2ccc(C(F)(F)F)cc2)cc1 | – | –
